Test results from BindingDB's records for doi:10.1124/dmd.106.013888 (Act, 2007).

Biological target: T1, Lanosterol 14-alpha demethylase (Homo sapiens, UniProt Q16850)
T1 sequence (Q16850 whole entry): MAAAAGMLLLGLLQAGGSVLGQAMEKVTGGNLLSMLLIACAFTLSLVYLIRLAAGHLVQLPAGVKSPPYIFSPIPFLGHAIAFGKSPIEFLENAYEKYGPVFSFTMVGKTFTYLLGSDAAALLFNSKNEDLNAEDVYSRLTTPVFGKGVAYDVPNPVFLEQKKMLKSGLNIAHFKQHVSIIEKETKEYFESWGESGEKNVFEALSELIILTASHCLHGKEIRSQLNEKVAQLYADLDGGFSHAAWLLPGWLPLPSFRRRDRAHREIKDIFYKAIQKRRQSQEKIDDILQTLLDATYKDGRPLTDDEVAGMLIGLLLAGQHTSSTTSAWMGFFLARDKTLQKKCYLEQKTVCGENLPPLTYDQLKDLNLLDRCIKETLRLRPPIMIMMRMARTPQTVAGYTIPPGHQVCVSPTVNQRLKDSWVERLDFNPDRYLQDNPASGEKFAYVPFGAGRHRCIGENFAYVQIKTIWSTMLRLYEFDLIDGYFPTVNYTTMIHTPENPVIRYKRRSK
Experiment: Inhibition of human CYP51 expressed in Topp 3 cells by lanosterol demethylase assay
How it was run: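 0.5 ml phosphate buffer pH 7.4 with KCN, NADPH regenerating system, 60 min at 37 °C. Triene product extracted and quantified by chromatography (ergosterol internal standard). IC50 read from plot of % activity remaining vs concentration.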

`O=c1c(CC[S+]([O-])c2ccccc2)c(O)n(-c2ccccc2)n1-c1ccccc1` (stereo unspecified) [1,2-Diphenyl-3,5-dioxo-4-(2-phenylsulfinylethyl)pyrazolidine] was tested, and the IC50 was > 200 µM.
